E coli WT exp: growth inhibitors of wild-type E. coli, primary screen, strain BW25113, expanded library, OD600; 98,000 tested, 0.15% active; OD600 absorbance; growth inhibition, % at 100 µM; AID 710, 2007;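 active = growth inhibition above about 50% at one test dose, limit read from the data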;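 note: growth measured after 20 h incubation at 37 °C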
HePTP inhibitor: inhibitors of human HePTP phosphatase, primary screen, biochemical, absorbance, leukemia target; recombinant HePTP phosphatase activity, OD absorbance; inhibition, % at 20 µM; 110,000 tested, 0.64% active; AID 521, 2006; in the data active = inhibition above about 50%
Target sequence (P35236 whole entry, looked up): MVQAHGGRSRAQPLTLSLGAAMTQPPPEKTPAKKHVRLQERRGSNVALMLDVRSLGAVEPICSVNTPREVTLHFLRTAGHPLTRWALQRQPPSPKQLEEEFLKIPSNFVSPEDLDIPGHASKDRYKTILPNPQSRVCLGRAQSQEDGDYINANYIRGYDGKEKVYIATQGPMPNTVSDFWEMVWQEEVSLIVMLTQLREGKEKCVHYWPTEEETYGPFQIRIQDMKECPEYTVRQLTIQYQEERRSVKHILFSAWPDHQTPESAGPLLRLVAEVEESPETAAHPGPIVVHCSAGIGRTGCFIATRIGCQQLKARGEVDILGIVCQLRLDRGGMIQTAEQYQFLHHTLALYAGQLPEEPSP
PLAP act: PLAP enzyme activators, biochemical, luminescence, HTS. Alkaline phosphatase, placental type (Homo sapiens), P05187. purified PLAP enzyme, luminescent substrate read-out; stronger effect = higher value. AID 696, 2007. activation fold at 20 µM. 96,000 tested, 1.2% active; in the data active = activation fold above about 2
Ecoli tolC: growth inhibitors of E. coli tolC mutant, primary screen, strain BW25113 ΔtolC::kan, 384-well; growth inhibition, % at 10 µM (by protocol); 65,000 tested, 2.2% active; OD615;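 active = growth inhibition at or above a cutoff equal to the mean over every tested compound plus 3 SD, cut at about 60% in these data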;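 note: growth measured after 20 h incubation at 37 °C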
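Material: E. coli BW25113 ΔtolC::kan, tolC deletion mutant strain. Measure: percent growth inhibition. Schedule: 37 °C, 20 h exposure. Doses: single-point testing at 10 µM. Signal: A615 absorbance measurement. Buffer or medium: kanamycin-containing LB broth (50 µg/mL).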
PostGolgi yeast: phenotypic screen on post-Golgi transport, primary screen. post-Golgi transport phenotypic cell assay. inhibition, % at 10 µM. 98,000 tested, 0.9% active. AID 739, 2007;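 note: yeast cells grown in 1536-well plates; yeast grown about 18 h at 30C before absorbance read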
PostGolgi ctrl: growth inhibition of yeast control strain, primary screen, counter-screen for post-Golgi transport modulator project; efflux-deficient yeast background strain, growth absorbance A615, 16 h; inhibition, % at 10 µM; 98,000 tested, 5% active
Numbers stand for hits. An excerpt weighted towards active compounds, which were near 5.5% of everything screened. Cut-off read from the data, not from the text of the source, unless noted: active = inhibition above about 30%; inactive = the rest.

Screening CC(=O)C1(C)CC(C#N)(C#N)C(C#N)=C1N (stereo not given) returned HePTP inhibitor inactive.
`Cc1cc(NCc2ccccc2)nc(-c2ccccc2O)n1` gave E coli WT exp inactive, HePTP inhibitor inactive, PLAP act inactive, Ecoli tolC inactive, PostGolgi yeast inactive and PostGolgi ctrl 57.
For C=CCNC(=S)NNC(=O)c1csc(C)c1CC the results were E coli WT exp inactive, PLAP act 2.1, PostGolgi yeast inactive and PostGolgi ctrl inactive.
Cc1ccc(NC(=O)c2cccc3c2C(=O)N(C2CCCCC2)C3)cc1 was read as E coli WT exp inactive, PLAP act inactive, PostGolgi yeast inactive and PostGolgi ctrl 44.
For CCOC(=O)N1CCN(C(=O)c2cn(CC)c3cc(N4CCN(C)CC4)c(F)cc3c2=O)CC1 the results were E coli WT exp 100, HePTP inhibitor inactive, Ecoli tolC inactive, PostGolgi yeast inactive and PostGolgi ctrl inactive.
Screening Cc1cc(C)cc(NCC(=O)Nc2c(C)cccc2C)c1 returned E coli WT exp inactive, HePTP inhibitor inactive, PLAP act inactive, Ecoli tolC inactive, PostGolgi yeast inactive and PostGolgi ctrl 37.
For CCOC(=O)NC(Nc1ncccn1)(C(F)(F)F)C(F)(F)F the results were E coli WT exp inactive, HePTP inhibitor inactive, PLAP act inactive, Ecoli tolC inactive, PostGolgi yeast inactive and PostGolgi ctrl inactive.
`Cc1ccc2nc(-c3ccncc3)cc(-c3ccccc3)c2c1` gave E coli WT exp inactive, PLAP act inactive, PostGolgi yeast inactive and PostGolgi ctrl 41.7.
For Cc1cc(Cl)ccc1OCc1nc(-c2ccc(O)cc2)n[nH]1 the results were E coli WT exp inactive, HePTP inhibitor inactive, PLAP act inactive, Ecoli tolC inactive, PostGolgi yeast inactive and PostGolgi ctrl 96.
For Cc1cc(Nc2ccccc2)nc(-c2ccccc2O)n1 the results were E coli WT exp inactive, HePTP inhibitor inactive, PLAP act inactive, Ecoli tolC 100, PostGolgi yeast inactive and PostGolgi ctrl 37.
`Cc1[nH]n(-c2ccccc2)c(=O)c1C(=O)c1ccccc1F` gave HePTP inhibitor inactive.
`CCOC(=O)c1cccc2c1-c1ccccc1/C2=N/O` gave E coli WT exp inactive, HePTP inhibitor inactive, PLAP act inactive, Ecoli tolC 100, PostGolgi yeast inactive and PostGolgi ctrl inactive.
Cc1nc2ccc(S(=O)(=O)NCC(=O)N3CCN(c4ccccc4)CC3)cc2s1 was read as E coli WT exp inactive, HePTP inhibitor inactive, PLAP act inactive, Ecoli tolC inactive, PostGolgi yeast inactive and PostGolgi ctrl inactive.
Screening COc1ccccc1N(CC(=O)NC(C)c1ccccc1)S(=O)(=O)c1ccccc1 (stereo not given) returned HePTP inhibitor inactive.
O=C(/C=C(/O)c1ccccc1)C(=O)Nc1ccc(Br)cc1 was read as HePTP inhibitor inactive.
`O=C(CN1C(=O)/C(=C/c2ccccc2)SC1=S)Nc1cccc(Br)c1` gave HePTP inhibitor inactive.
Screening O=C1c2cccc3c(Nc4ccccc4Cl)c([N+](=O)[O-])cc(c23)C(=O)N1CCO returned E coli WT exp inactive, PLAP act inactive, PostGolgi yeast 45 and PostGolgi ctrl inactive.
Cc1sc(NC(=O)c2cc(Cl)ccc2[N+](=O)[O-])nc1-c1ccccc1 was read as HePTP inhibitor inactive.
`Cc1ccc(S(=O)(=O)NCc2ccco2)cc1C` gave E coli WT exp inactive, HePTP inhibitor inactive, PLAP act inactive, Ecoli tolC inactive, PostGolgi yeast inactive and PostGolgi ctrl inactive.
`CCCN(CCC)CCNC(=O)C(NS(=O)(=O)c1ccc2c(c1)CCC(=O)N2)c1ccccc1` (stereo not given) gave E coli WT exp inactive, HePTP inhibitor inactive, PLAP act inactive, Ecoli tolC inactive, PostGolgi yeast inactive and PostGolgi ctrl 31.
Screening CCOC(=O)c1ccc(-n2c(C)cc(/C=C3\SC(=S)NC3=O)c2C)cc1 returned HePTP inhibitor inactive.
Screening COC(=O)c1ccccc1NC(=O)c1sc(=S)n(C)c1N returned E coli WT exp inactive, HePTP inhibitor inactive, PLAP act inactive, Ecoli tolC inactive, PostGolgi yeast inactive and PostGolgi ctrl 36.0.

Screening data from PubChem.
